In brackets after ≈: the same amount, converted by molar mass.

In data set [1] the test system is Staphylococcus aureus (ATCC 29213). Nature of the data set: MIC80 by broth microdilution. In kind it is cell-based. The following applies: for MIC80: Staphylococcus aureus, ATCC29213, read-out: Bacteria MIC80 S. aureus (29213); for Bacteria MIC80 S. aureus (29213): concentration inhibiting growth ≥80% vs vehicle, 16–24 h, 35 °C. The method in brief: (§1)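 CLSI broth microdilution in cation-adjusted Mueller–Hinton II broth with a 1.5-fold test-compound dilution series. Overnight culture adjusted to 5 × 10^5 CFU mL−1 final. Incubated 16–24 h at 35 °C ± 2 °C, then growth read by absorbance (OD600). MIC80 is the concentration giving ≥80% growth inhibition versus vehicle-treated cultures. Each value is the average of at least two independent determinations.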

The test system of data set [2] is Escherichia coli (ATCC 35218). Nature of the data set: MIC80 by broth microdilution. The class given is cell-based. The settings on record: for MIC80: Escherichia coli, ATCC35218, read-out: Bacteria MIC80 E. coli (35218). The gist of the method: as §1
A general note: Broth dilution looks for growth in wells or tubes with falling amounts of substance.

Data set [3] has as its system Acinetobacter baumannii (from a patient). Nature of the data set: MIC80 by broth microdilution. The class given is cell-based. The following applies: for MIC80: Acinetobacter baumannii, read-out: Bacteria MIC80 A. baumannii (from a patient). The gist of the method:
as §1

Data set [4] is described as follows: Neutral red cytotoxicity assay. The class given is cell-based. The following applies: human, HepDES19 cells (hepatoblastoma cells). The gist of the method:
(§2)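 HepDES19 cells seeded at 1.0 × 10^4/well in DMEM with 10% FBS, 1% penicillin/streptomycin, 1% nonessential amino acids and 1% glutamine. Test compound (1% DMSO final) added 48 h after plating, triplicate per concentration, and incubated 72 h. Viability measured by neutral red uptake. CC50 is 50% inhibition versus vehicle control, from a 4-variable slope fit of log-transformed data.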

The nature of a further data set: MTS cytotoxicity assay. The settings on record: human, HepDES19 cells (hepatoblastoma cells). In kind it is cell-based. The gist of the method:
(§3)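 HepDES19 cells seeded at 1.0 × 10^4/well in DMEM with 10% FBS, 1% penicillin/streptomycin, 1% nonessential amino acids and 1% glutamine. Test compound in medium (1% DMSO final) added 48 h after plating, triplicate per concentration. After 72 h, MTS added for 90 min; absorbance at 490 nm. CC50 is 50% viability loss versus untreated cells, from a variable-slope log[inhibitor]–response fit.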
For orientation: Tetrazolium assays rely on reduction of a dye to a coloured formazan, in cell work by metabolically active cells.

Data set [5] relates to C. neoformans var grubii, KN99 (serotype A, MATα). Nature of the data set: Inhibition of C. neoformans growth. The class given is cell-based, Cryptococcus neoformans. The gist of the method:
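Test compound 0.19–50 μM, 48 h at 35 °C, density read at OD650. Growth expressed as % of DMSO-only cells. MIC80 is the minimal concentration inhibiting 80% growth versus vehicle. Triplicates; average of ≥2 independent assays.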

The test system of data set [6] is Pseudomonas aeruginosa (ATCC 27853). Nature of the data set: MIC80 by broth microdilution. The class given is cell-based. The settings on record: concentration inhibiting growth ≥80% vs vehicle; 16–24 h, 35 °C. The gist of the method:
as §1

Data set [7] deals with HepDES19 cells. Nature of the data set: Neutral red cytotoxicity assay. The class given is cell-based. The following applies: read-out: CC50 (neutral red); HepDES19 cells, 72 h, lysosomal function. The method in brief: as §2
The subject of data set [8] is HepDES19 cells. Nature of the data set: MTS cytotoxicity assay. In kind it is cell-based. The following applies: read-out: CC50 (MTS); HepDES19 cells, 72 h, mitochondrial function. The gist of the method: as §3
Where [9] appears, read: concentration inhibiting growth ≥80% vs vehicle, 16–24 h, 35 °C.

On to `Cc1ccc(S(=O)(=O)Oc2cc(C(C)C)cccc2=O)cc1` [Compound 9, 4-(1-Methylethyl)-2-[[(4-methylphenyl)sulfonyl]oxy]-2,4,6-cycloheptatrien-1-one], for which the values for the MIC80 in data set [1], in data set [2] and in data set [3] were 8.8 µM (≈ 2.8 µg/mL), greater than 100 µM and greater than 100 µM, respectively. Moreover, the “fold increase in antibacterial activity against S. aureus” value in [1] (relative to natural product 2) turned out to be 8 fold. Moreover, the CC50 at 72 h in data set [4] worked out at 19.5 µM; in the data set “MTS cytotoxicity assay”, 34.2 µM.
Turning to `CC(C)c1cccc(=S)c(O)c1` [Compound 10, 2-Hydroxy-4-isopropylcyclohepta-2,4,6-triene-1-thione], the MIC80 in [1], in [2] and in [3] was greater than 100 µM throughout. Moreover, in data set [5] (relative to hydroxy tropolone 2), the “fold less activity against C. neoformans” value is greater than 2 fold. Moreover, the CC50 at 72 h in data set [4] was determined as 39.7 µM; in the data set “MTS cytotoxicity assay”, 95 µM.
Regarding `Cc1ccc(S(=O)(=O)Oc2cccc(C(C)C)cc2=O)cc1` [Compound 8, 6-(1-Methylethyl)-2-[[(4-methylphenyl)sulfonyl]oxy]-2,4,6-cycloheptatrien-1-one], the MIC80 in data set [1], in [2] and in [3] was greater than 100 µM each time. In addition, the “Bacteria MIC80 S. aureus (29213)” value in data set [1] was greater than 100 µM. Moreover, the “Bacteria MIC80 E. coli (35218)” value in data set [2] (setting [9]) is greater than 100 µM. For the same compound, the “Bacteria MIC80 A. baumannii (from a patient)” value in [3] (setting [9]) is greater than 100 µM. In addition, the “Bacteria MIC80 P. aeruginosa (27853)” value in data set [6] was greater than 100 µM. The values for the CC50 at 72 h (in data set [4]; in the data set “MTS cytotoxicity assay”) were 31.8 µM and 33.6 µM, respectively.
For the compound “7-Hydroxy-3-isopropylcyclohepta-2,4,5-triene-1-thione [Compound 11]”, the “Bacteria MIC80 S. aureus (29213)” value in data set [1] is 16 µM. Further, the “C. neoformans MIC80” value in data set [5] (minimal concentration inhibiting 80% of growth, 48 h, 35 °C, YNB-02 + 1% DMSO) is 24 µM. Also, the half-maximal cytotoxic concentration (CC50) was found to be 30.4 µM in the data set with HepDES19 cells [7] and 64.2 µM in the data set on HepDES19 cells [8].

The MIC80 is the lowest concentration that inhibits either 80% of growth or 80% of the strains tested, depending on the study. The CC50 is the concentration giving 50% cytotoxicity.

Values taken from PMC9085298 (RSC Advances, 2018).
